The entries come from a sample that favours hits as a whole.
ABCB1 inh: blocks JC-1 efflux by human ABCB1 transporter; AID 1326; actives 0.067% (n = 190,000); inhibition, % at 6.6 µM; P08183; CCRF-Adr cells, flow cytometry; in the data active = inhibition above about 40%;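 also: 0% = vehicle and 100% = reference inhibitor; higher value means more JC-1 retained so stronger ABCB1 efflux block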
Lmaj promast: Leishmania major promastigote growth inhibition. Leishmania major promastigotes, resazurin fluorescence viability. inhibition, % at 10 µM. actives 9% (n = 200,000);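 also: promastigotes grown with compound for 44 hours at 28 °C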
PKD1 kinase inh: blocks activity of human protein kinase D1 | inhibition, % (no concentration beside the values) | PKD1 kinase fluorescence polarization assay | actives 0.056% (n = 200,000) | Q15139
GSH fluor: compound fluoresces at 488/530 nm on GSH beads | GSH beads flow cytometry, compound fluorescence 488/530 nm; active compounds read high | actives 0.25% (n = 190,000) | fluorescence (KMESF) at 10 µM; in the data active = fluorescence above about 89;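 also: glutathione beads carrying GST-tagged Bcl family fusion proteins plus one bare bead set; values are compound well signal with DMSO vehicle wells as background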
ABCG2 inh: human ABCG2 inhibition, ABCB1 as counter-screen. Q9UNQ0. actives 0.1% (n = 190,000). IgMXP3 cells, JC-1 efflux, flow cytometry. inhibition, % at 6.6 µM;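 active = inhibition above 80%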;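 also: 0% = DMSO and 100% = nicardipine control wells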
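Assay system – ABCG2 IgMXP3 and barcoded ABCB1 CCRF-Adr cell mix · Input – 3 million cells/mL in well · Reagent – JC-1 fluorescent substrate · Compound – single test compound dose, 6.6 µM final · Timing – 10 min exposure at 25 °C with rotation, no wash · Detection – flow cytometry of retained JC-1 fluorescence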
Avidin fluor: avidin bead compound fluorescence profile. Avidin beads, compound fluorescence 488/530 nm, flow cytometry; active compounds read high. fluorescence (KMESF) at 10 µM. actives 0.38% (n = 220,000). AID 1775; in the data active = fluorescence above about 47
An asterisk follows results filed as active; . = not tested or not shown. Rule as the data show it, unless noted: active = inhibition above about 50%; inactive = the rest.

SMILES	ABCB1 inh	Lmaj promast	PKD1 kinase inh	GSH fluor	ABCG2 inh	Avidin fluor
C(=N\Nc1ccccc1)/c1nc2ccccc2s1	.	.	.	.	.	6
CC(C)c1nc(SCC(=O)N2CCCc3ccccc32)c2c(=O)n(C)c(=O)n(C)c2n1	5	51*	-1	25	4	7
CCn1ccc2cc(OC)ccc2c1=S	0	-3	-12	12	0	35
Fc1ccc(NC(=S)N/N=C/c2ccc(F)c(F)c2)cc1	0	-7	-2	22	1	80*
CN1CCN(C(=O)CCN2C(=O)/C(=C\c3ccc(Cl)cc3Cl)SC2=S)CC1	.	.	.	.	.	5
Cc1ccc(S(=O)(=O)NCc2ccc(/C=C(/C#N)C(=O)NCc3ccccc3)o2)cc1	1	70*	-5	15	6	12
Cc1c(N=C2C(=O)Nc3ccccc32)c(=O)n(-c2ccccc2)n1C	0	-7	-4	14	1	7
CC(=O)c1ccc(N2CCN(C(=O)CCCc3nc4ccccc4s3)CC2)cc1	4	1	-3	20	-3	14
Cn1c(=O)n(C)c2cc(S(=O)(=O)NCc3ccccc3)ccc21	0	99*	1	24	3	34
CCOc1ccccc1C(=O)Nc1ccccc1-c1ccccc1	2	73*	-6	4	32	8
C/C=C(/C)C(=O)OC1c2c(ccc3ccc(=O)oc23)OC(C)(C)C1OC(C)=O (stereo not given)	1	67*	2	13	7	4
COc1ccc(NC(=S)N/N=C/c2ccc(F)cc2)cc1OC	1	-3	1	11	5	27
CCC(C)(C)C1CCC(=NNC(=S)Nc2ccccc2)CC1 (stereo not given)	0	1	-2	14	2	13
CC(=O)Nc1ccc(S(=O)(=O)N2CCN(c3cnn(C)c(=O)c3Cl)CC2)cc1	1	-6	-3	20	2	11
NC(=S)N/N=C/c1ccc(-c2cc(Cl)ccc2Cl)o1	0	100*	-3	34	8	17
Cc1ccc(C(=O)CCNc2ccccc2)o1	0	94*	-6	29	0	9
CC1=NN(c2nc(-c3ccc(C)cc3)cs2)C(=O)C1N=Nc1ccccc1O (stereo not given)	0	99*	-4	9	0	13
CCc1cc2c(=O)c(-c3nc(C)cs3)coc2cc1OC(C)C(=O)NCCO (stereo not given)	0	-4	-1	5	1	4
CN(C)CCCNC(=O)/C(=C\C=C\c1ccccc1)NC(=O)c1ccc([N+](=O)[O-])cc1	.	.	.	.	.	5
CCN(CC)CCNC(=O)C(=O)NCC1OCCN1C(=O)c1ccc2c(c1)OCO2 (stereo not given)	0	54*	6	9	2	15
Cc1ccc(C2CC(c3cccs3)=NN2S(=O)(=O)c2ccc(C)cc2)cc1 (stereo not given)	1	13	-10	11	-7	10
COc1ccc(NC(=O)Cn2nnc(-c3ccccc3NC(=O)c3cccs3)n2)cc1	0	2	8	12	2	30
CN1CCN(CCOc2ccc(Cl)c(Cl)c2)CC1	2	98*	-10	9	28	15
Cc1cc(C)c2c3c(sc2n1)C1(CCSCC1)C(C#N)=C(N)O3	0	100*	-5	24	2	7
CC1(C)CC(=O)C2=C(C1)Nc1cc3c(cc1C2c1ccc2c(c1)OCO2)OCO3 (stereo not given)	1	99*	-2	24	3	7
Cc1ccc(/C=C/C(=O)NC2CCCCCCC2)o1	-1	5	-5	7	-6	2
Nc1nnc(CSCc2cccc(Br)c2)s1	2	4	-5	20	7	11
